Residue numbers refer to the chain shown, from its start.
Experiments:
[1] = Resistance ratio of EC90 for NS5A A146S mutant in HCV genotype 2b infected in HuH7 replicon cells to EC90 for NS5A in HCV genotype 1a infected in HuH7 replicon cells; type: cell-based
[2] = test system: Hepatitis C virus subtype 1a; test: Resistance ratio of EC90 for NS5A Y93N mutant in HCV genotype 1a infected in HuH7 replicon cells to EC90 for NS5A in HCV genotype 1a infected in HuH7 replicon cells; type: cell-based
[3] = Clearance in Wistar Han rat at 2 mg/kg, iv by LC/MS method; type: ADME, organism-based; conditions: in vivo
Outline: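 Male Wistar Han rats, two per group, dosed IV at 2 mg/kg in 60% PEG200. Plasma was obtained by centrifuging the blood, and compound concentrations were measured by LC/MS.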

[4] = AUC in Beagle dog at 5 mg/kg, po by LC/MS method; type: ADME, organism-based, Canis lupus familiaris; conditions: in vivo
Outline: (§1)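 Beagle dogs, two animals per dosing group. Oral dose was given in 10% TWEEN. Blood was collected and spun to plasma, and plasma compound levels were measured by LC/MS.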

[5] = target: T1, Nonstructural protein 5A (Hepatitis C virus) (UniProt Q5L478); test: Inhibition of NS5A A92P mutant in HCV genotype 1a infected in HuH7 replicon cells assessed as decrease in viral replication after 3 days by RT-PCR method; type: cell-based; conditions: Hepatitis C virus subtype 1a
T1 sequence (whole entry): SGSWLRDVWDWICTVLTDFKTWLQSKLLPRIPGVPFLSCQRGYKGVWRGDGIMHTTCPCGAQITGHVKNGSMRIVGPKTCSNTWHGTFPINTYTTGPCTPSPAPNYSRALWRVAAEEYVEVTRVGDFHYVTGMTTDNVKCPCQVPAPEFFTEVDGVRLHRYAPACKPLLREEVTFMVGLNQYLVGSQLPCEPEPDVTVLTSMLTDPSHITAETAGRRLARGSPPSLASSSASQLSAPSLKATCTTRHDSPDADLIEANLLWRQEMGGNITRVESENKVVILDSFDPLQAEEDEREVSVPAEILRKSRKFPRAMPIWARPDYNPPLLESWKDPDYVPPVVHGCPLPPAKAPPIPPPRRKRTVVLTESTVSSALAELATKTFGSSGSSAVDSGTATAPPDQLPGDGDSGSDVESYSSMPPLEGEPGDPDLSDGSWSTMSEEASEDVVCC

[6] = target: T1, Nonstructural protein 5A (Hepatitis C virus); test: Inhibition of NS5A L31V mutant in HCV genotype 3a infected in HuH7 replicon cells assessed as decrease in viral replication after 3 days by RT-PCR method; type: cell-based; conditions: Hepatitis C virus subtype 3a
[7] = test system: Nonstructural protein 5A (Hepatitis C virus), Q5L478 [UNDEFINED MUTATION]; test: Inhibition of NS5A L31M/Y93H double mutant in HCV genotype 1b infected in HuH7 replicon cells assessed as decrease in viral replication after 3 days by RT-PCR method; type: cell-based; conditions: Hepatitis C virus subtype 1b
[8] = test system: Hepatitis C virus subtype 1a; test: Resistance ratio of EC90 for NS5A M28T mutant in HCV genotype 1a infected in HuH7 replicon cells to EC90 for NS5A in HCV genotype 1a infected in HuH7 replicon cells; type: cell-based
[9] = target: T1, Nonstructural protein 5A (Hepatitis C virus); test: Inhibition of NS5A in HCV genotype 4a infected in HuH7 replicon cells assessed as decrease in viral replication after 3 days by RT-PCR method; type: cell-based; conditions: Hepatitis C virus subtype 4a
[10] = AUC in Wistar Han rat at 10 mg/kg, po by LC/MS method; type: ADME, organism-based; conditions: in vivo
Outline: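 Male Wistar Han rats, two per dosing group, dosed orally at 10 mg/kg in 10% TWEEN. Plasma was separated from collected blood by centrifugation and analysed by LC/MS.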

[11] = Resistance ratio of EC90 for NS5A L28M/Y93H double mutant in HCV genotype 1b infected in HuH7 replicon cells to EC90 for NS5A in HCV genotype 1a infected in HuH7 replicon cells; type: cell-based
[12] = test system: T2, Nonstructural protein 5A (Hepatitis C virus), Q5L478 [Y93N]; test: Inhibition of NS5A Y93N mutant in HCV genotype 1a infected in HuH7 replicon cells assessed as decrease in viral replication after 3 days by RT-PCR method; type: cell-based; conditions: Hepatitis C virus subtype 1a
T2 sequence (whole entry): T1 sequence (whole entry) with Y93N

[13] = Resistance ratio of EC90 for NS5A M31V mutant in HCV genotype 2b infected in HuH7 replicon cells to EC90 for NS5A in HCV genotype 1a infected in HuH7 replicon cells; type: cell-based
[14] = Tmax in Wistar Han rat at 100 mg/kg, po by LC/MS method; type: ADME, organism-based; conditions: in vivo
Outline: (§2)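 Single rising oral dose study in fed male Wistar Han rats, dosed PO in 10% TWEEN at the indicated doses. Plasma was obtained by centrifuging the blood, and compound levels were determined by LC/MS.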

[15] = Resistance ratio of EC90 for NS5A L31M mutant in HCV genotype 2b infected in HuH7 replicon cells to EC90 for NS5A in HCV genotype 1a infected in HuH7 replicon cells; type: cell-based
[16] = target: T1, Nonstructural protein 5A (Hepatitis C virus); test: Inhibition of NS5A M28K mutant in HCV genotype 1a infected in HuH7 replicon cells assessed as decrease in viral replication after 3 days by RT-PCR method; type: cell-based; conditions: Hepatitis C virus subtype 1a
[17] = target: T1, Nonstructural protein 5A (Hepatitis C virus); test: Inhibition of NS5A A30K mutant in HCV genotype 3a infected in HuH7 replicon cells assessed as decrease in viral replication after 3 days by RT-PCR method; type: cell-based; conditions: Hepatitis C virus subtype 3a
[18] = Cmax in Wistar Han rat at 300 mg/kg, po by LC/MS method; type: ADME, organism-based; design: dose 300 mg/kg, route oral; conditions: in vivo; outline: as §2
[19] = AUC in Wistar Han rat at 100 mg/kg, po by LC/MS method; type: ADME, organism-based; conditions: in vivo; outline: as §2
[20] = target: T1, Nonstructural protein 5A (Hepatitis C virus); test: Inhibition of NS5A L31V mutant in HCV genotype 1a infected in HuH7 replicon cells assessed as decrease in viral replication after 3 days by RT-PCR method; type: cell-based; conditions: Hepatitis C virus subtype 1a
[21] = Cmax in Beagle dog at 5 mg/kg, po by LC/MS method; type: ADME, organism-based, Canis lupus familiaris; design: dose 5 mg/kg, route oral; conditions: in vivo; outline: as §1
[22] = Half life in Beagle dog at 1 mg/kg, iv by LC/MS method; type: ADME, organism-based, Canis lupus familiaris; conditions: in vivo
Outline: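 Beagle dogs, two animals per group, dosed IV at 1 mg/kg in 60% PEG200. Plasma was prepared from collected blood by centrifugation, and compound was quantified by LC/MS.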

**Q.** For COC(=O)N[C@H](C(=O)N1CCC[C@H]1c1ncc(-c2cc(F)c3c(c2)O[C@@H](c2ccc(C4CC4)s2)n2c-3cc3cc(-c4cnc([C@@H]5CCCN5C(=O)[C@@H](NC(=O)OC)[C@@H]5CCOC(C)(C)C5)[nH]4)ccc32)[nH]1)C(C)C, which Ratio [1] is on record?
**A.** 1

**Q.** And the Ratio [2]?
**A.** 16

**Q.** And the clearance [3]?
**A.** 7 mL/min/kg

**Q.** What about the AUC [4] of the same compound?
**A.** 4.19 µM·h

**Q.** And the EC90 [5]?
**A.** 0.00014 nM

**Q.** What about the EC90 [6] of the same compound?
**A.** 3.2 nM

**Q.** What about the EC90 [7] of the same compound?
**A.** 0.19 nM

**Q.** And the Ratio [8]?
**A.** < 1

**Q.** What about the EC90 [9] of the same compound?
**A.** 0.006 nM

**Q.** What about the AUC [10] of the same compound?
**A.** 0.95 to 1.65 µM·h

**Q.** And the Ratio [11]?
**A.** 15

**Q.** What about the EC90 [12] of the same compound?
**A.** 0.069 nM

**Q.** What about the Ratio [13] of the same compound?
**A.** 5

**Q.** What about the Tmax [14] of the same compound?
**A.** 2 h

**Q.** What about the Ratio [15] of the same compound?
**A.** 4

**Q.** And the EC90 [16]?
**A.** 0.42 nM

**Q.** And the EC90 [17]?
**A.** 0.018 nM

**Q.** What about the Cmax [18] of the same compound?
**A.** 1060 nM

**Q.** And the AUC [19]?
**A.** 7.82 µM·h

**Q.** And the EC90 [20]?
**A.** 0.0043 nM

**Q.** What about the Cmax [21] of the same compound?
**A.** 660 nM

**Q.** What about the half-life [22] of the same compound?
**A.** 5.8 h

From ChEMBL document CHEMBL4177770, “Discovery of MK-6169, a Potent Pan-Genotype Hepatitis C Virus NS5A Inhibitor with Optimized Activity against Common Resistance-Associated Substitutions” (J Med Chem, 2018)
